Results on 24 compounds are retold here after ChEMBL document CHEMBL1123612, “Studies on histamine H2 receptor antagonists. 2. Synthesis and pharmacological activities of N-sulfamoyl and N-sulfonyl amidine derivatives” (1987).

Some results are limits rather than exact numbers.

Assay [1] addresses Histamine H2 receptor (Cavia porcellus) (UniProt P47747). Description: Histamine H2 receptor antagonist activity (chronotropic response to histamine) in guinea pig right atrium. The following applies: Cardiac atrium. Type of assay: functional, tissue-based. The gist of the method: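 Spontaneously beating atrium; rate recorded via force-displacement transducer. Test compound added 10 min before histamine (5 × 10⁻⁶ M), three to four concentrations per compound. Percent inhibition of the histamine-induced rate increase plotted against log concentration; 50% inhibitory dose read from the dose-response curve (means ± SE).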

Assay [2] concerns Canis familiaris. Put plainly: (§1) Reduction in gastric acid secretion under histamine[160 ug/(kg h)] stimulation in anesthetized dogs after intravenous administration. It is filed as functional. The following applies: Canis lupus familiaris, Stomach. The gist of the method: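 Fasted (24 h) mongrel dogs, 8-10 kg, anesthetized with iv pentobarbital (30 mg/kg). Gastric juice acidity titrated with 0.05 N NaOH. Percent inhibition per dose taken from predrug acid output versus minimum output, usually reached within 45 min of dosing. ED50 read from semilog plot of inhibition against dose; two to four dogs per compound.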

The test system of assay [3] is Canis familiaris. Described as §1. The following applies: Canis lupus familiaris, Stomach.

Sequence of Histamine H2 receptor (Cavia porcellus) (P47747 whole entry): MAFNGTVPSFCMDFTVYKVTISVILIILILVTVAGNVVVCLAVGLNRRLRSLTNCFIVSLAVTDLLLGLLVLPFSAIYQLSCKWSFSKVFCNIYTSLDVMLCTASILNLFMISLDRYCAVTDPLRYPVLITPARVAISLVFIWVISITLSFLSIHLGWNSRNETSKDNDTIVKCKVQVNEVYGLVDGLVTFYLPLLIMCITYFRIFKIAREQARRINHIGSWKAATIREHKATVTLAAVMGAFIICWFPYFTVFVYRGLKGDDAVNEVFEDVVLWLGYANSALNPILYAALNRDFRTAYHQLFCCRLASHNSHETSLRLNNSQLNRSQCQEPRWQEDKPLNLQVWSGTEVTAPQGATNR

Regarding `CN(C)Cc1ccc(CSCCC(=N)NS(N)(=O)=O)o1`, the ED50 in assay [1] came to 17000 nM.
Regarding `N=C(N)Nc1nc(CCCCC(=N)NNS(=O)(=O)c2ccccc2)cs1`, the ED50 in assay [1] turned out to be 23000 nM.
Turning to `N=C(N)Nc1nc(CCCCC(=N)NS(=O)(=O)c2ccccc2)cs1`, the results for the ED50 in assay [2] and in assay [1] were 0.0194 mg/kg and 580 nM, respectively.
On to `N=C(N)Nc1nc(CSCCC(=N)NS(=O)(=O)NCc2ccccc2)cs1`, for which the ED50 in assay [2] turned out to be 0.0396 mg/kg; in assay [1] it was 1100 nM.
For `N=C(N)Nc1nc(CCCCC(=N)NS(N)(=O)=O)cs1`, the ED50 was 0.0089 mg/kg in assay [2] and 230 nM in assay [1].
Take `CCCNS(=O)(=O)NC(=N)CCCCc1csc(N=C(N)N)n1`: the ED50 in assay [2] came to 0.0266 mg/kg; in assay [1], 560 nM.
With `CNS(=O)(=O)NC(=N)CCSCc1csc(N=C(N)N)n1`, the ED50 in assay [2] came to 0.0366 mg/kg; in assay [1], 860 nM.
Turning to `N=C(N)Nc1nc(CSCCC(=N)NS(=O)(=O)c2ccccc2)cs1`, the ED50 in assay [2] came out at 0.0568 mg/kg; in assay [1] it was 700 nM.
In the same order, the values of `N=C(N)Nc1nc(CSCCC(=N)NS(=O)(=O)c2ccc(N)cc2)cs1` are 0.03 mg/kg and 450 nM.
On to `CN(C)Nc1nc(CSCCC(=N)NS(N)(=O)=O)cs1`, for which the ED50 in assay [1] was over 100000 nM.
In the case of `C/N=C(\N)Nc1nc(CSCCC(=N)NS(N)(=O)=O)cs1`, the ED50 was 0.0518 mg/kg in assay [2] and 480 nM in assay [1].
Consider `CN(C)S(=O)(=O)NC(=N)CCSCc1csc(N=C(N)N)n1.O=C(O)/C=C\C(=O)O`, for which the ED50 in assay [2] was 0.277 mg/kg; in assay [1], 1400 nM.
As to `CN/C(=N\CCSCc1nc[nH]c1C)NC#N` [CIMETIDINE], the ED50 in assay [3] is 0.33 mg/kg; in assay [1], 2700 nM.
In assay [1], `N=C(CCSCc1ccccn1)NS(N)(=O)=O` displayed an ED50 of over 100000 nM.
Turning to `N=C(N)Nc1nc(CCCCC(=N)NS(=O)(=O)c2ccc(N)cc2)cs1`, the ED50 in assay [2] is 0.0101 mg/kg; in assay [1], 350 nM.
In assay [1], `N=C(N)Nc1nc(C[S+]([O-])CCC(=N)NS(N)(=O)=O)cs1` (configuration not stated) returned an ED50 of 73000 nM.
With `N=C(CCCOc1cccc(CN2CCCCC2)c1)NS(N)(=O)=O`, in assay [1], the ED50 is 1400 nM.
`N=C(N)Nc1nc(CSCCC(=N)NS(N)(=O)=O)no1` returned an ED50 in assay [1] of over 100000 nM.
For `CCS(=O)(=O)NC(=N)CCCCc1csc(N=C(N)N)n1`, the results for the ED50 in assay [2] and in assay [1] were 0.0244 mg/kg and 600 nM, respectively.
`N=C(N)Nc1nc(CCCCC(=N)NS(=O)(=O)NC2CCCCC2)cs1` yielded an ED50 in assay [1] of 1300 nM.
On to `NC(N)=Nc1nc(CSCC/C(N)=N/S(N)(=O)=O)cs1` [FAMOTIDINE], for which the ED50 was determined as 0.0087 mg/kg in assay [2] and 270 nM in assay [1].
In assay [1], `Cc1[nH]cnc1CSCCC(=N)NS(N)(=O)=O` displayed an ED50 of over 100000 nM.
For the compound `CS(=O)(=O)NC(=N)CCSCc1csc(N=C(N)N)n1`, in assay [1], the ED50 came to 510 nM.
As to `N=C(N)Nc1nc(CSCCC(=N)NNS(=O)(=O)c2ccccc2)cs1`, in assay [1], the ED50 is 8300 nM.
